Hits are enriched below; roughly 2% of the tested compounds scored in any of these assays.
MLLE-PAM2 inh – inhibitors of PABP1 MLLE–PAM2 peptide binding, primary screen, biochemical, fluorescence polarization, FITC-PAM2, GST-MLLE | inhibition, % at 20 µM | 0.36% of 360,000 active; in the data active means inhibition above about 35%, passing the limit was not always enough
Target sequence (P11940 whole entry, looked up): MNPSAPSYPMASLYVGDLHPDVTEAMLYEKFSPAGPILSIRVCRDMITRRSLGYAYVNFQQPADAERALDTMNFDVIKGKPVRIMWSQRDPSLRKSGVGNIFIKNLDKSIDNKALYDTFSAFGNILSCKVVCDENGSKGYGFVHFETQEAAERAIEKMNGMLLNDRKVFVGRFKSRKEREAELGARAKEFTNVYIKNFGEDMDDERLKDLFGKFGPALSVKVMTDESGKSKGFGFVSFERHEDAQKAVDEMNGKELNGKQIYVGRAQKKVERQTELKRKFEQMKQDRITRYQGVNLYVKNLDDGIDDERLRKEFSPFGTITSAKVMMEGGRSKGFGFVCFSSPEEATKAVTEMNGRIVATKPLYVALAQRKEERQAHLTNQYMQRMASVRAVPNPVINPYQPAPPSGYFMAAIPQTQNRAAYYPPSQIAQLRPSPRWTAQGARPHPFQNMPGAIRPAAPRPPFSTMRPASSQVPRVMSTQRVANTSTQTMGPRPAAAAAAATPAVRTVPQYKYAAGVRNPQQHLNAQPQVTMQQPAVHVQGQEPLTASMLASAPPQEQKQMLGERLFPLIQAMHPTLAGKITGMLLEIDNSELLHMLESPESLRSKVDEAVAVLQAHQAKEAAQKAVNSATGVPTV
FID counter – compounds displacing fluorescent DNA intercalator, primary screen, artefact control for HCV NS3 helicase inhibitor project, biochemical, FID fluorescence; DNA fluorescent intercalator displacement; inhibition, % at 7.9 µM; 0.17% of 290,000 active; in the data active means inhibition above about 37%;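 further: higher means more ethidium bromide displaced from hairpin DNA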
HCV core dimer – inhibitors of HCV core protein dimerization, primary screen, biochemical, TR-FRET, high-throughput. AID 1899, 2009. 0.33% of 300,000 active. TR-FRET GST/Flag-core106 dimerization, 1536-well. inhibition, % at 5 µM;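 active means inhibition above the mean of all tested compounds plus 3 SD, set per screening campaign, cut at about 45% in these data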
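Material: GST/Flag-tagged HCV core106 proteins. Incubation: 4 h, 22.5 °C incubation. Read-out basis: inhibition (%) from 671 over 617 nm ratio. Measured by: TR-FRET, excitation 340 nm, emission 617 and 671 nm.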
eIF4H inh – human eIF4H binding inhibitors, primary screen, translation initiation inhibitor project, biochemical, uHTS, fluorescence polarization | 0.94% of 290,000 active | AID 2012, 2009 | eIF4H fluorescence polarization binding assay | Eukaryotic translation initiation factor 4H (Homo sapiens), Q15056 | inhibition, % at 35 µM;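 further: calls also rest on retests at 20 µM and on dose response follow-up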
PABP FP inh – PABP poly(A) RNA binding inhibitors, primary screen, biochemical, fluorescence polarization, uHTS. AID 2014, 2009. 1% of 290,000 active. Polyadenylate-binding protein 1 (Homo sapiens), P11940. inhibition, % at 35 µM;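 further: calls also rest on retests at 20 µM and on dose response follow-up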
NS3 helicase inh – inhibitors of HCV NS3 helicase, primary screen, biochemical, Cy5 molecular beacon fluorescence; 0.56% of 290,000 active; Hepatitis C virus NS3 helicase; AID 1800, 2009; inhibition, % at 10.9 µM; NS3 helicase DNA unwinding;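 active means inhibition above the mean of all tested compounds plus 3 SD, set per campaign, cut at about 35% in these data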
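Material: hepatitis C virus NS3 helicase domain fragment enzyme; measured by: Cy5 fluorescence, 0 and 60 min reads; control set: DMSO and thioflavine S; incubation: 60 min unwinding reaction at 25 °C after ATP addition; read-out basis: % inhibition from 60/0 min fluorescence ratio, DMSO 0%, thioflavine S 100%; repeats: singlicate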
Each line names hits and unclear results; the compound was inactive in the other large screens. Unless noted, how the calls were made is not given here.

O=C(CSC1c2ccccc2-c2ccccc21)N/N=C/c1ccc(C(=O)O)cc1	none
CN(C)P(=O)(NC(=O)c1cccn1C)N(C)C	none
COc1ccc(-n2nnnc2C(c2cccc3ccccc23)N2CCC3(CC2)C(=O)NCN3c2ccccc2)cc1 (stereo not given)	none (no result: FID counter, HCV core dimer, eIF4H inh, PABP FP inh, NS3 helicase inh)
CCN(CC)CC(O)c1ccc(C2CCCC2)cc1 (stereo not given)	none
O=C1NC(=O)C(=Cc2csc3ccccc23)C(=O)N1	MLLE-PAM2 inh 40.7
O=c1[nH]c(=O)n(CCC2=CCCCC2)c(O)c1/C=N/Nc1cccc2ccccc12	eIF4H inh inconclusive, PABP FP inh 35.1
CC(C)(C)C(=O)c1cn(CC(=O)NCc2ccco2)c2ccccc12	PABP FP inh 57.9
CCN(CC)c1ccc(N=Cc2c(O)n(-c3ccc(Cl)cc3)c(=O)[nH]c2=O)cc1	eIF4H inh inconclusive, PABP FP inh inconclusive
CN1CCC(N(C)c2nc(-c3ccc([N+](=O)[O-])cc3)nc3ccccc23)CC1	FID counter 45.9 (no result: HCV core dimer)
Cc1ccc(N=C(N(C)C)P(=O)(N(C)C)N(C)C)cc1	FID counter 55.9
CN(C)P(=NC(=S)c1cccn1C)(N(C)C)N(C)C	MLLE-PAM2 inh 36.6
Cc1cc(C)c(-n2c(O)c(/C=N/NC(=O)c3ccncc3)c(=O)[nH]c2=O)c(C)c1	eIF4H inh 57.3, PABP FP inh 39.3
Cn1cnc([N+](=O)[O-])c1Sc1ccc([N+](=O)[O-])cc1	MLLE-PAM2 inh 46.7
CCN(CC)C(=O)c1ccc(N(Cc2ccccc2)S(C)(=O)=O)cc1	none (no result: HCV core dimer)
CNCC(=O)c1ccccc1	none (no result: FID counter, eIF4H inh, PABP FP inh, NS3 helicase inh)
O=C(N/N=C/c1c(O)n(CCc2ccccc2)c(=O)[nH]c1=O)c1ccccc1	none
O=C(Cn1cc(C(=O)c2ccccc2F)c2ccccc21)NCc1ccco1	none
c1ccc(P(c2ccccc2)c2ccccn2)cc1	MLLE-PAM2 inh 39.4
CN(C)S(=O)(=O)c1cccc(C(=O)N2CCC(C(=O)O)(c3ccccc3)CC2)c1	none
Cc1cccc(N2C(=O)NC(=O)/C(=C\c3ccc4c(c3)CCCN4Cc3ccccc3)C2=O)c1	eIF4H inh inconclusive
COP(=S)(OC)Oc1ccc(Sc2ccc(OP(=S)(OC)OC)cc2)cc1	MLLE-PAM2 inh 36.3 (no result: FID counter, HCV core dimer, eIF4H inh, PABP FP inh, NS3 helicase inh)
NS(=O)(=O)c1ccc(-c2ccc(C=C3C(=O)NC(=O)NC3=O)o2)cc1	eIF4H inh inconclusive
O=c1[nH]c(=O)n(-c2cccc(Cl)c2)c(O)c1/C=N/c1ccccn1	eIF4H inh 85.3, PABP FP inh 62.9
O=S(=O)(c1ccccc1)N1Cc2ccccc2-n2nncc2C1	none (no result: FID counter, HCV core dimer, eIF4H inh, PABP FP inh, NS3 helicase inh)
CN(C)[C@@H]1C(=O)C(C(N)=O)=C(O)[C@@]2(O)C(=O)C3=C(O)c4c(O)cccc4[C@@](C)(O)[C@H]3C[C@@H]12	HCV core dimer 52.1 (no result: MLLE-PAM2 inh, FID counter, eIF4H inh, PABP FP inh, NS3 helicase inh)
Cc1cc(C)cc(-n2c(O)c(C=Nc3ccc(N4CCOCC4)cc3)c(=O)[nH]c2=S)c1	eIF4H inh inconclusive
O=C1NC(=O)C(=Cc2ccc(-c3cc(Cl)ccc3[N+](=O)[O-])o2)C(=O)N1	none (no result: HCV core dimer)
O=c1c2ccccc2nc(-c2ccco2)n1-c1ccc(Br)cc1	none
CCC(C)N=Cc1c(O)n(-c2ccccc2)c(=O)[nH]c1=O (stereo not given)	MLLE-PAM2 inh 45.6
COc1ccc(/C=C2\C(=O)NC(=O)N(CCC3=CCCCC3)C2=O)c(OC)c1	eIF4H inh inconclusive
O=c1[nH]c(=O)n(-c2ccc(F)cc2)c(O)c1C=Nc1ccccc1N1CCCC1	eIF4H inh 63.8, PABP FP inh 76.8
CCN1C(=O)NC(=O)/C(=C\c2ccc(N3CCOCC3)cc2OC)C1=O	eIF4H inh inconclusive, PABP FP inh 77.6 (no result: MLLE-PAM2 inh)
O=c1[nH]c(=S)[nH]c(O)c1N=Nc1ccc2c(c1)OCO2	eIF4H inh 53.1
CN(C)C(=O)Oc1ccc2c(c1)O/C(=C\c1cccc([N+](=O)[O-])c1)C2=O	none
O=c1[nH]c2ccccc2n1C1CCN(C(c2cccs2)c2nnnn2-c2ccc3c(c2)OCCO3)CC1 (stereo not given)	none (no result: FID counter, HCV core dimer, eIF4H inh, PABP FP inh, NS3 helicase inh)
N/C(=N\N=C/c1ccc(-c2ccc(O)c(C(=O)O)c2)o1)N[N+](=O)[O-]	eIF4H inh 103.0, PABP FP inh 60.1
O=C(N/N=C/c1c(O)n(C2CCCCC2)c(=S)[nH]c1=O)c1ccccc1O	none (no result: eIF4H inh, PABP FP inh)
COc1ccc(OC)c(CNCCc2ccc(OC)c(OC)c2)c1	none
CCCCC(=O)N/N=C/c1c(O)n(Cc2ccco2)c(=O)[nH]c1=O	PABP FP inh 20.1
COC(=O)C1=C(c2ccc(C(C)=O)cc2)C[C@@H]2CC[C@H]1N2C(=O)NC1Cc2ccccc2C1	none (no result: FID counter, HCV core dimer, eIF4H inh, PABP FP inh, NS3 helicase inh)
COc1ccc2c(c1)NP(=S)(Oc1ccccc1)N2 (stereo not given)	eIF4H inh 89.2, PABP FP inh 61.5
O=C(CSC1c2ccccc2-c2ccccc21)N/N=C/c1ccccc1O	MLLE-PAM2 inh 40.0
Cn1c[n+](C)cc1C(O)c1ccccc1 (stereo not given)	PABP FP inh 64.8
CC(C)(C)C(=O)OC[N+](C)(C)CCOC(=O)C(O)(c1ccccc1)C1CCCC1 (stereo not given)	none
CC1(C)C2CC=C(CN3CCOCC3)C1C2 (stereo not given)	FID counter 91.2
CC(Cc1ccccc1)N1Cc2ccccc2C1 (stereo not given)	none
Cc1ccc(N=Cc2c(O)n(-c3ccc(C)cc3)c(=O)[nH]c2=O)cc1	none (no result: FID counter, eIF4H inh, PABP FP inh, NS3 helicase inh)
C=CCN1C(=O)NC(=O)/C(=C/c2cccn2C)C1=O	none
COc1ccc(/C=C2/C(=O)NC(=O)N(c3ccc(C)c(C)c3)C2=O)cc1CN1C(=O)c2ccccc2C1=O	eIF4H inh 50.1, PABP FP inh active
COc1ccc(CN2C(=O)NC(=O)/C(=C/c3ccc(OC)c(OC)c3OC)C2=O)cc1	eIF4H inh 68.6
CCCC(CCC)C(=O)OC[N+](C)(C)CCOC(=O)C(O)(c1ccccc1)C1CCCC1 (stereo not given)	FID counter 41.5
CCC(C)N1C(=O)/C(=C/c2ccc3c(c2)CCN3CCCCl)C(=O)NC1=S (stereo not given)	HCV core dimer 71.5
COc1ccc(CN2C(=O)NC(=O)/C(=C/c3cc(OC)c(OC)c(OC)c3)C2=O)cc1	eIF4H inh inconclusive, PABP FP inh 44.3

High-throughput results (PubChem)
